Rows were chosen to be rich in hits. Some 4.8% of all compounds tested hit in one or more screens of this group.
PAFAH2 FP inh: inhibitors of human PAFAH2. Q99487. recombinant PAFAH2, FP-rhodamine activity probe, fluorescence polarization. inhibition, % at 3.39 µM. hit rate 0.99% among 340,000. AID 492956;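 active = inhibition above the mean over all tested compounds plus 3 SD, cut at about 30% in these data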;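 also: inhibitors block probe labeling of enzyme so polarization drops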
PAFAH1B2 FP inh: PAFAH1B2 (human) inhibition. recombinant PAFAH1B2, FP-rhodamine activity probe, fluorescence polarization. AID 492953. hit rate 1.2% among 340,000. P68402. inhibition, % at 3.39 µM;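 active = inhibition above the mean of all tested compounds plus 3 SD, cut at about 24% in these data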
Target sequence (P68402 whole entry, looked up): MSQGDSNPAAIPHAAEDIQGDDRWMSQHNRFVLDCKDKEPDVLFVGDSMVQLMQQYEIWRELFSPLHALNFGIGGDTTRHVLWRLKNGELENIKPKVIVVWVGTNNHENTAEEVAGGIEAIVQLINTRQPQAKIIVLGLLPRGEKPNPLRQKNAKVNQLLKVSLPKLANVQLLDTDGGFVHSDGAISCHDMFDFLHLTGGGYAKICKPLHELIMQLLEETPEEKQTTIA
PAFAH1B3 inh: PAFAH1B3 (human) inhibition | hit rate 0.28% among 340,000 | Q15102 | recombinant PAFAH1B3, FP-rhodamine probe, fluorescence polarization | inhibition, % at 3.39 µM | AID 492972;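 active = inhibition above the screen-wide average of all tested compounds plus 3 SD, cut at about 25% in these data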
NR3A LBD binder: modulates the human NR3A ligand-binding domain; NR3A LBD differential scanning fluorimetry, Tm shift; 0% = protein alone, 100% = glycine-bound protein; Tm shift relative to glycine control, % at 25 µM; hit rate 2.5% among 340,000;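 active = melting temperature shift of at least 10% of the positive control shift, at one fixed dose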
pPAFAH inh: inhibitors of human plasma PAF acetylhydrolase (pPAFAH); inhibition, % at 3.39 µM; hit rate 1.5% among 330,000; recombinant pPAFAH, FP-rhodamine probe fluorescence polarization; Q13093; AID 463082;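 active = inhibition above the mean inhibition across the screen plus 3 SD, cut at about 25% in these data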;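 also: inhibitors block binding of the rhodamine activity-based probe so polarization drops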
UCH37 DUB inh: inhibitors of human deubiquitinating enzyme UCH37; inhibition, % (concentration not given with the values); purified proteasome/UCH37, Ub-AMC cleavage fluorescence; hit rate 0.33% among 330,000; AID 588478;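 active = mean inhibition over replicate wells above about 20%, limit read from the data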
Target sequence (Q9Y5K5 whole entry, looked up): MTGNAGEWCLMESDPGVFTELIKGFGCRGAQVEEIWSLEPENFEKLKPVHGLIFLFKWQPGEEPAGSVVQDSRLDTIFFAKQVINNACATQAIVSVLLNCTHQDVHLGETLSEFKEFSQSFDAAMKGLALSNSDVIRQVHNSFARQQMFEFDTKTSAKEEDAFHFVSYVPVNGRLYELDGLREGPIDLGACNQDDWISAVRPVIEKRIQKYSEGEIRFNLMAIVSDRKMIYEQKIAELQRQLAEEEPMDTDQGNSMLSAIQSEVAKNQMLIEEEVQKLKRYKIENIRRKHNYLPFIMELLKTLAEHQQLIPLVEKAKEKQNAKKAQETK
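Material: human UCH37 enzyme supplied as purified proteasome complex / Amount: 0.15 nM proteasome as dispensed / Buffer or medium: pH 7.4 Tris-HCl (50 mM) with ovalbumin, ATP-MgCl2, DTT / Times: preincubation 30 min, reaction 25 min, room temperature / Technique: AMC fluorescence from Ub-AMC cleavage, excitation 355 nm, emission 460 nm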
Hits are given with their value; – = inactive; · = no result shown.

SMILES	PAFAH2 FP inh	PAFAH1B2 FP inh	PAFAH1B3 inh	NR3A LBD binder	pPAFAH inh	UCH37 DUB inh
Cc1cc(C)cc(NC(=S)NCCSc2ccc(Cl)cc2)c1	–	–	–	13	–	–
COc1ccc2cc(C=NNC(=O)c3ccc(CN(c4ccc(C)c(C)c4)S(C)(=O)=O)cc3)c(Cl)nc2c1	·	·	·	·	·	–
O=C(NN=Cc1ccc([N+](=O)[O-])o1)c1cc(-c2cccc(Br)c2)nc2ccccc12	·	·	·	·	·	–
O=C(Nc1ccc([N+](=O)[O-])cc1)c1ccc(S(=O)(=O)N2CCCC2)cc1	–	–	–	10.6	–	–
O=C(Nc1csc([N+](=O)[O-])c1)Nc1ccccc1Cl	–	–	–	39.1	–	–
CCNC(=S)N1CCN(c2nc(-c3cccc(OC)c3)cs2)CC1	–	–	–	18.8	–	–
COc1ccc(C=NNC(=O)c2cccc([N+](=O)[O-])c2)cc1OS(=O)(=O)c1ccccc1	·	·	·	·	·	–
CN(C)c1ccc(-n2cccc2/C=C/[N+](=O)[O-])cc1	–	–	–	–	–	·
CCOc1ccc2[nH]c(C(=O)NN=Cc3ccccc3OC)cc2c1	·	·	·	·	·	–
COc1ccccc1NC(=S)N1CCNC(=O)C1CC(=O)Nc1cccc(C)c1 (centres undefined)	–	–	–	–	–	–
Cc1ccc2nc(/C(C#N)=C/c3ccccc3C(=O)O)[nH]c2c1	–	–	–	–	–	–
CNC(=S)N=CNOCc1c(Cl)cccc1Cl	·	·	·	·	·	–
CC(=NNC(=O)c1nc2ccccn2c1C)c1ccco1	·	·	·	·	·	–
Cc1ccc(-c2c(C(=O)N(C)Cc3ccccc3)oc(=O)c3ccccc23)cc1	–	–	–	–	–	–
CC(=O)Nc1ccc(N=NN2CCOCC2)cc1	–	–	–	–	–	–
Cn1cc([N+](=O)[O-])c(C(=O)Nc2ccn(C34CC5CC(CC(C5)C3)C4)n2)n1	–	25.3	–	–	–	–
Cc1nnc(SCC(=O)NN=Cc2cc(Cl)c(O)c(Cl)c2)s1	·	·	·	·	·	–
CCc1nnc(NS(=O)(=O)c2ccc(N/C=C\C(=O)c3ccc4ccccc4c3)cc2)s1	–	–	–	14.4	–	–
Cc1ccc(C2C(C#N)=C(N)SC(N)=C2C#N)o1	·	·	·	·	29.3	·
COc1ccc(S(=O)(=O)N2CCN(C(=O)c3cnc(C)cn3)CC2)cc1	–	–	–	–	–	33.5
O=C(O)c1ccc(Cl)c(S(=O)(=O)Nc2ccccc2C(=O)Nc2ccc(Cl)cc2)c1	–	–	–	29	–	–
COCCNC(=O)CCCCCNS(=O)(=O)c1ccc(C)cc1	–	–	–	–	–	–
CC1CCc2cc(F)ccc2N1S(=O)(=O)c1ccc(Cl)nc1 (centres undefined)	–	29.0	–	–	–	–
COC(=O)c1sc(=S)n(-c2ccccc2OC)c1N	–	–	–	–	–	–
Cc1ccc(C=NNc2nc(N3CCCCC3)nc(N3CCCCC3)n2)o1	·	·	·	·	·	–
SMILES	PAFAH2 FP inh	PAFAH1B2 FP inh	PAFAH1B3 inh	NR3A LBD binder	pPAFAH inh	UCH37 DUB inh
O=C(O)c1cccc(-n2cccc2/C=C2/NC(=O)N(c3ccc(Cl)cc3)C2=O)c1	72.0	27.9	35.7	–	·	27.4
Cc1ccc(S(=O)(=O)NCC2CCC(C(=O)NCc3ccc4c(c3)OCO4)CC2)cc1 (centres undefined)	–	–	–	15	–	–
COc1cccc(C=NNC(=O)c2c(C)nc3ccc(Br)cn23)c1	·	·	·	·	·	–
O=[N+]([O-])c1cc(/C=N/NC(=S)Nc2ccccc2Cl)ccc1Cl	–	–	–	18	–	·
COc1ccc(NS(=O)(=O)c2ccc(N3CCCC3)c(NC(=S)Nc3cccc(S(=O)(=O)N(C)C)c3)c2)cc1	·	·	·	·	33.0	–
C=CCn1c(SCC(=O)c2ccc(O)c(O)c2)nnc1-c1ccc(C)cc1	–	–	–	–	27.7	–
CC(C)C(=O)Nc1ccc(NC(=O)c2ccc(COc3ccccc3)cc2)cc1	–	–	–	16.3	–	–
O=C(CNC(=O)C12CC3CC(CC(C3)C1)C2)NN=Cc1ccco1	·	·	·	·	·	–
Cn1c(NCc2cc(Br)ccc2O)nc2ccccc21	–	–	–	–	–	–
CC(=NNC(=O)c1cccs1)c1ccncc1	·	·	·	·	·	–
O=C(CCCOC(=O)c1ccc(O)cc1O)c1ccc(Br)cc1	–	–	–	10.1	·	–
COc1ccc(NS(=O)(=O)c2cccc(C(=O)NN=Cc3ccc(OC)c(O)c3)c2)cc1	–	–	–	–	32	–
Cc1cc(C)cc(NC(=O)Nc2ccc3c(c2)N(C)C(=O)CS3)c1	–	–	–	–	–	–
Cc1ccc(C)c(NC(=S)NN=C2CCc3ccccc32)c1	·	·	·	·	·	–
CC(C(=O)O)c1ccc(C(=O)c2cccs2)cc1 (centres undefined)	–	–	–	–	–	–
CS(=O)(=O)Nc1nnc(Cc2ccccc2)s1	–	–	–	11	–	–
COc1ccc2c(CCNC(=O)c3ccc([N+](=O)[O-])cc3)c[nH]c2c1	–	–	–	–	–	27
O=[N+]([O-])c1ccc(N/N=C/c2sc(N3CCOCC3)nc2-c2ccccc2)c(S(=O)(=O)Nc2ccccc2Cl)c1	–	–	–	–	·	·
CC12CC3CC(C)(C1)CC(C(=O)N1CCN(C(=O)c4ccco4)CC1)(C3)C2	–	35.5	–	–	–	·
O=C(Oc1oc(-c2ccco2)nc1C=Nc1ccc(Cl)cc1)c1ccco1	48.3	–	–	–	26.4	–
Cc1ccc(C(=O)c2oc3ccccc3c2NC(=O)c2cc(-c3ccccc3O)n[nH]2)cc1	–	–	–	31.4	–	–
Oc1c(Cl)cc(CN2CCCCC2)c2cccnc12	–	–	–	·	–	·
O=C(CCN1CCOCC1)N1CCc2c([nH]c3ccccc23)C1c1cccc(Cl)c1 (centres undefined)	–	–	–	–	–	23.1
CN(C)c1ccc(C=NNC(=O)c2ccccc2O)o1	·	·	·	·	·	–
CC1CCCC(C)N1N=Cc1ccc(O)cc1 (centres undefined)	·	·	·	·	·	–
SMILES	PAFAH2 FP inh	PAFAH1B2 FP inh	PAFAH1B3 inh	NR3A LBD binder	pPAFAH inh	UCH37 DUB inh
Cc1cc(CCNC=O)c(C)c2c1oc1ccccc12	–	–	–	12.6	·	·
Cc1ccc(C(=O)NN=Cc2ccc[nH]2)cn1	·	·	·	·	·	–
Cc1csc(=O)n1CC(=O)Nc1ccc(Cl)c(Cl)c1	–	–	–	–	–	–
CC(C)CNC(=O)c1c(N)n(N=Cc2ccccn2)c2nc3ccccc3nc12	·	·	·	·	·	–
O=C(OCC(=O)c1c[nH]c2ccccc12)c1ccco1	–	–	–	–	–	–
COc1ccc(NS(=O)(=O)c2cccc(C(=O)NN=Cc3cn(-c4ccccc4)nc3-c3ccc(OC)cc3)c2)cc1	·	·	·	·	·	–
Cc1cccc(Nc2nnc(SCC(=O)Nc3cccc(S(=O)(=O)N4CCCCC4)c3)s2)c1	–	–	–	14.6	–	–
O=[N+]([O-])c1cccc2ccc(/C=C/c3ccc(C(F)(F)F)cc3)nc12	–	–	–	16.9	–	–

Screens deposited in PubChem BioAssay by several laboratories.
